Measurements from ChEMBL document CHEMBL4020742, “Design and optimization of purine derivatives as in vivo active PDE10A inhibitors” (Bioorg Med Chem, 2017).

Experiments:
[1] = target: T1, cAMP and cAMP-inhibited cGMP 3',5'-cyclic phosphodiesterase 10A (Homo sapiens, UniProt Q9Y233); assay: Inhibition of recombinant human N-terminal GST-tagged PDE10A1 (2 to 789 residues) expressed in baculovirus infected Sf9 cells at 5 uM using fluorescein-labeled cAMP as substrate preincubated for 15 mins followed by substrate addition measured after 30 mins by IMAP fluorescence polarization assay relative to control
Method in brief: (§1)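 Recombinant PDE4A1A, PDE2A1 or PDE10A1 was incubated with compound (1% DMSO, duplicate) for 15 min at RT. Fluorescein-cAMP was then added for 30 min at RT, and the reaction was stopped with IMAP binding reagent (1 h, dark). FP was read at Ex485/Em535. Inhibition was set against no-enzyme and DMSO controls. IC50 came from a four-parameter logistic fit; values are the mean of at least two measurements.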

[2] = target: T1, cAMP and cAMP-inhibited cGMP 3',5'-cyclic phosphodiesterase 10A; assay: Inhibition of recombinant human N-terminal GST-tagged PDE10A1 (2 to 789 residues) expressed in baculovirus infected Sf9 cells using fluorescein-labeled cAMP as substrate preincubated for 15 mins followed by substrate addition measured after 30 mins by IMAP fluorescence polarization assay; method in brief: as §1

T1 sequence (Q9Y233 whole entry, the tested form may be a part): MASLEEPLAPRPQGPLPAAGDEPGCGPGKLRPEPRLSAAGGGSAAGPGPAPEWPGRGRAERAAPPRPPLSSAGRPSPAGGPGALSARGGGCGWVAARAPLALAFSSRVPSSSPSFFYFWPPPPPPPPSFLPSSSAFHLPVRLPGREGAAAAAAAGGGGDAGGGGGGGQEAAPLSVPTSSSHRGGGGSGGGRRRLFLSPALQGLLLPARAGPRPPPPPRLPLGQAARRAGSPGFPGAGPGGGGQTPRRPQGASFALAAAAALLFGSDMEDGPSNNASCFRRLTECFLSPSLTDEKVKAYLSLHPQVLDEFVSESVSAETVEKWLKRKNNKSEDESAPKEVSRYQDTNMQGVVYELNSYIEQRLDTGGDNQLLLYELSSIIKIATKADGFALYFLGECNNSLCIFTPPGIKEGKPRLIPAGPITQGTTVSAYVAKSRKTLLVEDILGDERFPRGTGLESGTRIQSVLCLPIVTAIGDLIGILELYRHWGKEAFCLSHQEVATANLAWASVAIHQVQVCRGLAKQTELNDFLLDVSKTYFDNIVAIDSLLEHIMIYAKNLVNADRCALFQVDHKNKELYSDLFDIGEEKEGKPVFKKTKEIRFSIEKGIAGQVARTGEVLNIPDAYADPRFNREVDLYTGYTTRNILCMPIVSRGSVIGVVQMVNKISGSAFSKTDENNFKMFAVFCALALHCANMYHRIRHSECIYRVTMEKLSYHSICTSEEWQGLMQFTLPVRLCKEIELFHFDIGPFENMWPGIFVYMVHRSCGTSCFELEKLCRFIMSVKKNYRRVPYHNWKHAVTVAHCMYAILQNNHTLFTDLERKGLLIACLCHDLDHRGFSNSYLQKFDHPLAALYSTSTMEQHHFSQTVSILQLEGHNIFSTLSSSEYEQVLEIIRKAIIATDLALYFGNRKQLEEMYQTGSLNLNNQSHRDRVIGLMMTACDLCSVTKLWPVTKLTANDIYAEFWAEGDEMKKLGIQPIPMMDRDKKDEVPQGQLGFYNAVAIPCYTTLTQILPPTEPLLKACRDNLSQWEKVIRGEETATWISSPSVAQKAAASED

Compound | inhibition [1] [%] | IC50 [2] [µM]
Cc1nc2c(N3CCOCC3)nccn2c1NCc1ccccc1-c1ccccc1 | 75 | 
Cc1nc2c(N3CCOCC3)nccn2c1NCc1ccccc1-c1ccccc1Cl | 87 | 
Cc1nc2c(N3CCOCC3)nccn2c1NC(=O)Cc1ccc2c(c1)OCO2 | 44 | 
Cc1nc2c(N3CCOCC3)nccn2c1NCc1ccc(-c2ccc3ccccc3c2)cc1 | 54 | 
Cc1nc2c(N3CCOCC3)nccn2c1NC(=O)Cc1c(Cl)cccc1Cl | 47 | 
Cc1noc(C)c1-c1ccc(CNc2c(C)nc3c(N4CCOCC4)nccn23)cc1 | 90 | 0.518
Cc1nc2c(N3CCOCC3)nccn2c1NCc1ccccc1-c1cnn(C)c1 | 64 | 
Cc1nc2c(N3CCOCC3)nccn2c1NCc1ccc(-c2ccc(C(C)(C)C)cc2)cc1 | 38 | 
Cc1nc2c(N3CCOCC3)ncnc2n1Cc1ccc(-c2ccccc2)cc1 | 99 | 0.113 to 0.118
Cc1nc2c(N3CCOCC3)nccn2c1NCc1ccccc1-c1ccc2ccccc2c1 | 63 | 
Cc1nc2c(N3CCOCC3)nccn2c1NCc1ccccc1-c1ccc(C(C)(C)C)cc1 | 39 | 
Cc1nc2c(N3CCOCC3)nccn2c1NCc1ccc(-c2ccccc2Cl)cc1 | 77 | 
Cc1nc2c(N3CCOCC3)nccn2c1NCc1ccc(-c2ccccc2)cc1 | 55 | 
COc1ccc(-c2ccc(CNc3c(C)nc4c(N5CCOCC5)nccn34)cc2)cc1 | 87 | 
Cc1ccc(-c2ccccc2CNc2c(C)nc3c(N4CCOCC4)nccn23)cc1 | 57 | 
Cc1nc2c(N3CCOCC3)nccn2c1NCc1ccccc1Br | 73 | 
Cc1nc2c(N3CCOCC3)nccn2c1NCCc1ccc2ccccc2c1 | 78 | 
Cc1nc2c(N3CCOCC3)nccn2c1NCc1ccc(-c2cncnc2)cc1 | 79 | 

Compound | inhibition [1] [%] | IC50 [2] [µM]
Cc1nc2c(N3CCOCC3)nccn2c1NCc1ccccc1-c1cccnc1 | 76 | 
Cc1nc2c(N3CCOCC3)nccn2c1NCc1ccc(-c2ccncc2)cc1 | 91 | 0.391
Cc1nc2c(N3CCOCC3)nccn2c1NC(=O)Cc1ccc2ccccc2c1 | 24 | 
Cc1nc2c(N3CCOCC3)nccn2c1NCc1ccc(-c2cccnc2)cc1 | 90 | 0.529
Cc1nc2c(N3CCOCC3)nccn2c1NCc1ccc(-c2cnn(C)c2)cc1 | 88 | 
COc1ccc(CCNc2c(C)nc3c(N4CCOCC4)nccn23)c(-c2ccccc2)c1 | 93 | 0.336
Cc1nc2c(N3CCOCC3)nccn2c1NCc1ccccc1-c1cncnc1 | 61 | 
Cc1nc2c(N3CCOCC3)nccn2c1NCc1ccccc1-c1ccncc1 | 70 | 
Cc1nc2c(N3CCOCC3)nccn2c1NCCc1ccccc1 | 74 | 
Cc1nc2c(N3CCOCC3)nccn2c1NCCc1c(Cl)cccc1Cl | 98 | 0.447
Cc1nc2c(N3CCOCC3)nccn2c1NC(=O)Cc1ccccc1 | 51 | 
COc1ccc(-c2ccccc2CNc2c(C)nc3c(N4CCOCC4)nccn23)cc1OC | 51 | 
Cc1nc2c(N3CCOCC3)nccn2c1NCCc1ccc2c(c1)OCO2 | 82 | 
Cc1noc(C)c1-c1ccccc1CNc1c(C)nc2c(N3CCOCC3)nccn12 | 68 | 
COc1ccc(CCNc2c(C)nc3c(N4CCOCC4)nccn23)cc1-c1ccccc1 | 80 | 
Cc1ccc(-c2ccc(CNc3c(C)nc4c(N5CCOCC5)nccn34)cc2)cc1 | 74 | 
COc1ccc(-c2ccccc2CNc2c(C)nc3c(N4CCOCC4)nccn23)cc1 | 60 | 

Further lines, results first:

inhibition [1] [%] | IC50 [2] [µM] | Compound
94 | 0.103 | c1ccc(-c2ccc(Cn3cnc4c(N5CCOCC5)ncnc43)cc2)cc1
98 | 0.06 | Cc1nc2c(N3CCOCC3)ncnc2n1Cc1ccc(-c2cnc3[nH]ncc3c2)cc1
94 | 0.062 | COc1ccc(-c2ccc(Cn3c(C)nc4c(N5CCOCC5)ncnc43)cc2)cc1
93 | 0.327 | Cc1nc2c(N3CCOCC3)ncnc2n1Cc1ccc(Br)cc1
87 |  | Cc1nc2c(N3CCOCC3)ncnc2n1Cc1ccccc1Br
90 | 0.53 | Brc1ccc(Cn2cnc3c(N4CCOCC4)ncnc32)cc1
90 |  | CCOC(=O)c1ccc(Cn2c(C)nc3c(N4CCOCC4)ncnc32)cc1
97 | 0.168 | CCc1nc2c(N3CCOCC3)ncnc2n1Cc1ccc(-c2ccccc2)cc1
96 | 0.13 | Cc1nc2c(N3CCOCC3)ncnc2n1Cc1ccc(C(=O)Nc2ccccc2)cc1
93 | 0.258 | Cc1nc2c(N3CCOCC3)ncnc2n1Cc1ccc(-c2cccc(Cl)c2)cc1
77 |  | Cc1nc2c(N3CCOCC3)nccn2c1NCc1ccc(Br)cc1
96 | 0.116 | Cc1nc2c(N3CCOCC3)ncnc2n1Cc1ccc(-c2ccncc2)cc1
70 |  | Clc1cccc(Cl)c1Cn1cnc2c(N3CCOCC3)ncnc21
50 |  | COc1ccc(CC(=O)Nc2c(C)nc3c(N4CCOCC4)nccn23)cc1OC
100 | 0.107 | c1ccc2cc(Cn3cnc4c(N5CCOCC5)ncnc43)ccc2c1
91 | 0.168 | Cc1nc2c(N3CCOCC3)ncnc2n1Cc1ccc(-c2ccc(Cl)cc2)cc1
11 |  | O=C(Cn1cnc2c(N3CCOCC3)ncnc21)c1ccccc1
92 | 0.243 | COc1ccc(CCNc2c(C)nc3c(N4CCOCC4)nccn23)c(Br)c1
81 |  | COc1ccc(CCNc2c(C)nc3c(N4CCOCC4)nccn23)cc1Br
20 |  | COc1cccc(CCn2cnc3c(N4CCOCC4)ncnc32)c1
97 | 0.061 | Cc1nc2c(N3CCOCC3)ncnc2n1Cc1ccc(-c2cccnc2)cc1
83 |  | COc1ccc(CCNc2c(C)nc3c(N4CCOCC4)nccn23)cc1OC
13 |  | c1ccc(CCn2cnc3c(N4CCOCC4)ncnc32)cc1
85 |  | COc1cc(Cn2cnc3c(N4CCOCC4)ncnc32)cc(OC)c1
66 |  | c1ccc(Cn2cnc3c(N4CCOCC4)ncnc32)cc1
96 | 0.119 | Cc1noc(C)c1-c1ccc(Cn2c(C)nc3c(N4CCOCC4)ncnc32)cc1
